Assay results from ChEMBL document CHEMBL1148296, “Syntheses, calcium channel agonist-antagonist modulation activities, and nitric oxide release studies of nitrooxyalkyl 1,4-dihydro-2,6-dimethyl-3-nitro-4-(2,1,3-benzoxadiazol-4-yl)pyridine-5-carboxylate racemates, enantiomers, and diastereomers” (J Med Chem, 2004).

Key:
Cavia porcellus [1] = organism: Cavia porcellus; test: In vitro nitric oxide release incubated in the absence of N-acetyl-cysteamine in phosphate buffer; assay type: functional
In short: (§1)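 Compound (0.0075 mmol) stirred under argon at 37 °C for 1 h in 0.1 M phosphate buffer pH 7.40/acetonitrile 1:1; line 6 with N-acetylcysteamine 1 equiv per ONO2, line 5 without. After air exposure, Griess reagent 10 min, A540; nitrite quantified against 3–24 µM NaNO2 standards; % NO from one ONO2, control without compound, n = 3.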

Cavia porcellus [2] = organism: Cavia porcellus; test: In vitro nitric oxide release incubated in the presence of N-acetyl-cysteamine in phosphate buffer; assay type: functional; in short: as §1

O=[N+]([O-])OCC(CO[N+](=O)[O-])O[N+](=O)[O-] [NITROGLYCERIN]
Release (Cavia porcellus [1]): 0.18%
Release (Cavia porcellus [2]): 5.3%
